In ChEMBL document CHEMBL4020830, “Design, Synthesis, and Evaluation of a Novel Series of Indole Sulfonamide Peroxisome Proliferator Activated Receptor (PPAR) α/γ/δ Triple Activators: Discovery of Lanifibranor, a New Antifibrotic Clinical Candidate” (J Med Chem, 2018):

Columns and labels:
Type in all cases: cell-based
[1] = target: T1, Peroxisome proliferator-activated receptor gamma (Homo sapiens) (UniProt P37231); test: Transactivation of human GAL4-fused PPARgamma LBD expressed in African green monkey COS7 cells co-expressing 5Gal4 pGL3 TK Luc after overnight incubation by luciferase reporter gene assay relative to rosiglitazone
T1 sequence (whole entry): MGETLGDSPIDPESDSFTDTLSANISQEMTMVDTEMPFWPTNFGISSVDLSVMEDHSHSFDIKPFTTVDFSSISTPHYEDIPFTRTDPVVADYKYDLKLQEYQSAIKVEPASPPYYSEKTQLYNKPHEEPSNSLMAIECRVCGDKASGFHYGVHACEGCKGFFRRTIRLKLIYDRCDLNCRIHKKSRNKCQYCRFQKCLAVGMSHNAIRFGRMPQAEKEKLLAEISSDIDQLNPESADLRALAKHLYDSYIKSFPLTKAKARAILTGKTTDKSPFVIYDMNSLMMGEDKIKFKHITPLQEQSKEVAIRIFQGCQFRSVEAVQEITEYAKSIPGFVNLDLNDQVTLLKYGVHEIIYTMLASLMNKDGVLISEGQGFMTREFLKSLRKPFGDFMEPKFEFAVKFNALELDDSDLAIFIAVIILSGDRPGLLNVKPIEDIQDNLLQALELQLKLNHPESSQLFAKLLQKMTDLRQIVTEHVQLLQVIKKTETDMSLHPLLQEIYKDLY
In short: (§1)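 Cell-based Gal-4 transactivation assay in COS-7 cells transfected with PPARα, PPARδ or PPARγ ligand-binding domain. EC50 and Emax were derived, with Emax as maximum activation in percent of control. EC50s are means of at least two independent experiments performed in triplicate.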

[2] = target: T2, Peroxisome proliferator-activated receptor delta (Homo sapiens) (UniProt Q03181); test: Transactivation of human GAL4-fused PPARdelta LBD expressed in African green monkey COS7 cells co-expressing 5Gal4 pGL3 TK Luc after overnight incubation by luciferase reporter gene assay relative to GW501516; in short: as §1
T2 sequence (whole entry): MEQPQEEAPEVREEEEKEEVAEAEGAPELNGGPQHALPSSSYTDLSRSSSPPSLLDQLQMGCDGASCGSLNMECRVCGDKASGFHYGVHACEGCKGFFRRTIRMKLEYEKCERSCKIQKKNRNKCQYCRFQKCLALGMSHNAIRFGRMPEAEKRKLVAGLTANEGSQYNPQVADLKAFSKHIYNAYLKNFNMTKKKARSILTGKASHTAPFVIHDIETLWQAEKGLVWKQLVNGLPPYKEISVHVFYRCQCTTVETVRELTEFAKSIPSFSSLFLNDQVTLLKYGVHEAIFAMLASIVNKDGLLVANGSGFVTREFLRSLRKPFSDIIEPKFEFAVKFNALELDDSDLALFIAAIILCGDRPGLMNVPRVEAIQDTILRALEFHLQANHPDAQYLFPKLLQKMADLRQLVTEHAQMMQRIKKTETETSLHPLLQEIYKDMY

[3] = target: T3, Peroxisome proliferator-activated receptor alpha (Homo sapiens) (UniProt Q07869); test: Transactivation of human GAL4-fused PPARalpha LBD expressed in African green monkey COS7 cells co-expressing 5Gal4 pGL3 TK Luc after overnight incubation by luciferase reporter gene assay relative to fenofibric acid; in short: as §1
T3 sequence (whole entry): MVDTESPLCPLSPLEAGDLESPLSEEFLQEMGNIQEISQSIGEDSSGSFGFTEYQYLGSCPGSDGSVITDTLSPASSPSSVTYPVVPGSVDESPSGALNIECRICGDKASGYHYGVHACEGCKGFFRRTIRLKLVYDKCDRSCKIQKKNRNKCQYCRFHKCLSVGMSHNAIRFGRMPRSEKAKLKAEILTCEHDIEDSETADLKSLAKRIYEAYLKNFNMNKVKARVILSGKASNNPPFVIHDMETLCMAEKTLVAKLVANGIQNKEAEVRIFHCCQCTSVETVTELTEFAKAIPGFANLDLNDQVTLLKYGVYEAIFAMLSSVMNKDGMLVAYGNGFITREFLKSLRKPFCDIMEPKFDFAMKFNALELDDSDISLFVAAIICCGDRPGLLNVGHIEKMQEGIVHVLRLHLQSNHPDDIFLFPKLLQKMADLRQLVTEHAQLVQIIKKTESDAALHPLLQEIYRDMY

[4] = target: T4, Peroxisome proliferator-activated receptor delta (Homo sapiens, UniProt Q03181); test: Transactivation of human GAL4-fused PPARdelta LBD expressed in African green monkey COS7 cells co-expressing 5Gal4 pGL3 TK Luc after overnight incubation by luciferase reporter gene assay; in short: as §1
T4 sequence (Q03181 whole entry): T2 sequence (whole entry)

[5] = target: T5, Peroxisome proliferator-activated receptor gamma (Homo sapiens, UniProt P37231); test: Transactivation of human GAL4-fused PPARgamma LBD expressed in African green monkey COS7 cells co-expressing 5Gal4 pGL3 TK Luc after overnight incubation by luciferase reporter gene assay; in short: as §1
T5 sequence (P37231 whole entry): T1 sequence (whole entry)

[6] = target: T6, Peroxisome proliferator-activated receptor alpha (Homo sapiens, UniProt Q07869); test: Transactivation of human GAL4-fused PPARalpha LBD expressed in African green monkey COS7 cells co-expressing 5Gal4 pGL3 TK Luc after overnight incubation by luciferase reporter gene assay; in short: as §1
T6 sequence (Q07869 whole entry): T3 sequence (whole entry)

Structure (SMILES)	Emax [1]	Emax [2]	Emax [3]	EC50 [4]	EC50 [5]	EC50 [6]
COc1ccccc1S(=O)(=O)n1c(CCCC(=O)O)cc2cc(C(F)(F)F)ccc21	35%	< 20%	35%	–	1250 nM	> 5000 nM
O=C(O)CCCc1cc2cc(C(F)(F)F)ccc2n1S(=O)(=O)c1ccc(OC(F)(F)F)cc1	32%	28%	40%	2100 nM	573 nM	1960 nM
COc1cccc(S(=O)(=O)n2c(CCCC(=O)O)cc3cc(C(F)(F)F)ccc32)c1	46%	28%	37%	1610 nM	65 nM	1160 nM
O=C(O)CCCc1cc2cc(Cl)ccc2n1S(=O)(=O)c1ccc2ccccc2c1	34%	< 20%	< 20%	–	35 nM	–
COc1ccc(S(=O)(=O)n2c(CCCC(=O)O)cc3cc(Cl)ccc32)cc1	25%	< 20%	26%	–	72 nM	419 nM
O=C(O)CCCc1cc2cc(C(F)(F)F)ccc2n1S(=O)(=O)c1ccccc1Cl	45%	< 20%	104%	–	> 5000 nM	> 5000 nM
O=C(O)COCc1cc2cc(Cl)ccc2n1S(=O)(=O)c1ccccc1	< 20%	< 20%	< 20%	–	–	–
CC(C)(CCc1cc2cc(Cl)ccc2n1S(=O)(=O)c1ccccc1)C(=O)O	32%	< 20%	90%	–	910 nM	160 nM

The next lines start with the values.

Emax [1]	Emax [2]	Emax [3]	EC50 [4]	EC50 [5]	EC50 [6]	Structure (SMILES)
36%	27%	< 20%	441 nM	11 nM	–	Cc1nc2ccc(S(=O)(=O)n3c(CCCC(=O)O)cc4cc(Cl)ccc43)cc2s1
50%	49%	48%	> 5000 nM	417 nM	1200 nM	O=C(O)CCCc1cc2cc(C(F)(F)F)ccc2n1S(=O)(=O)c1ccccc1
39%	20%	22%	1100 nM	175 nM	2360 nM	Cc1nc2cc(S(=O)(=O)n3c(CCCC(=O)O)cc4cc(Cl)ccc43)ccc2s1
42%	20%	43%	> 5000 nM	> 5000 nM	> 5000 nM	O=C(O)CCCc1cc2cc(Cl)ccc2n1S(=O)(=O)c1ccc2nc[nH]c2c1
36%	38%	45%	1650 nM	629 nM	2820 nM	O=C(O)CCCc1cc2cc(C(F)(F)F)ccc2n1S(=O)(=O)c1ccc(Cl)cc1
< 20%	< 20%	< 20%	–	–	–	COc1ccc2c(c1)cc(CCCC(=O)O)n2S(=O)(=O)c1ccccc1
67%	35%	81%	> 5000 nM	153 nM	> 5000 nM	O=C(O)CCCc1cc2cc(Cl)ccc2n1S(=O)(=O)c1ccc2nsnc2c1
46%	42%	59%	1350 nM	75 nM	1250 nM	Cc1cccc(S(=O)(=O)n2c(CCCC(=O)O)cc3cc(Cl)ccc32)c1
36%	< 20%	67%	–	265 nM	901 nM	O=C(O)CCCc1cc2cc(Cl)ccc2n1S(=O)(=O)c1cccc2ccccc12
74%	82%	57%	919 nM	41 nM	1260 nM	Nc1nc2ccc(S(=O)(=O)n3c(CCCC(=O)O)cc4cc(Cl)ccc43)cc2s1
49%	21%	70%	2030 nM	256 nM	2420 nM	O=C(O)CCCc1cc2cc(C(F)(F)F)ccc2n1S(=O)(=O)c1cccc(Cl)c1
< 20%	< 20%	< 20%	–	–	–	O=C(O)CCCCc1cc2cc(Cl)ccc2n1S(=O)(=O)c1ccccc1
